Measurements from ChEMBL document CHEMBL1159311, “Antiinflammatory constituents of Celastrus orbiculatus inhibit the NF-kappaB activation and NO production” (J Nat Prod, 2002).
pIC50: −log10 of the molar value.

How the values were obtained:
RAW264.7 [1] = experiment: Antiinflammatory activity against mouse RAW264.7 cells assessed as inhibition of LPS-induced NO production […] assessed after 24 hrs by Griess reagent assay; type: functional, cell-based
Method in brief: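 RAW264.7 cells were seeded at 1 × 10^5 cells/well and held 3 h. They were then stimulated with LPS (1 µg/mL) for 24 h with or without compound. Supernatant nitrite was measured by Griess reaction: equal volumes of supernatant and reagent (0.1% N-(1-naphthyl)ethylenediamine and 1% sulfanilamide in 5% phosphoric acid, 1:1), absorbance at 570 nm. Values were quantified against a sodium nitrite standard curve. Aminoguanidine served as reference. IC50 reported. Viability was checked by MTT.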

RAW264.7 [2] = experiment: Antiinflammatory activity against mouse RAW264.7 cells assessed as inhibition of LPS-induced NF-kappaB activation […] assessed after 24 hrs by SEAP reporter gene assay; type: functional, cell-based
Method in brief: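 RAW264.7 cells stably carrying a plasmid with eight κB elements driving SEAP were seeded at 5 × 10^4 cells/well and held 3 h at 37 °C. Cells then received test compounds at various concentrations together with LPS (1 µg/mL) for 24 h. Supernatant was heated 65 °C for 5 min, then mixed with 2× SEAP buffer (2 M diethanolamine, 1 mM MgCl2, 20 mM L-homoarginine) for 10 min at 37 °C. p-Nitrophenyl phosphate substrate was added, incubated at 37 °C, and A405 read. Dose-response IC50 reported.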

| SMILES | pIC50 (RAW264.7 [1]) | pIC50 (RAW264.7 [2]) |
| --- | --- | --- |
| CC(=O)O[C@H]1C[C@@H](C)[C@]23OC(C)(C)[C@H](C[C@H](OC(=O)c4ccccc4)[C@]2(C)[C@H]1OC(C)=O)[C@H]3OC(=O)c1ccccc1 [ORBICULIN A] | < 3.52 | < 3.52 |
| CC(=O)O[C@H]1CC[C@@H](C)[C@]23OC(C)(C)[C@H](C[C@H](OC(=O)c4ccco4)[C@]12C)[C@H]3OC(=O)c1ccco1 [ORBICULIN D] | 4.36 | 4.44 |
| N=C(N)NN [PIMAGEDINE] | 4.79 |  |
| CC(=O)O[C@@H]1[C@@H]2[C@@H](OC(=O)c3ccco3)[C@]3(OC2(C)C)[C@H](C)CC[C@H](OC(C)=O)[C@@]3(C)[C@H]1OC(=O)c1ccco1 [ORBICULIN H] | 4.30 | 4.47 |
| CC1(C)CCC[C@@]2(C)C1=C(O)C(=O)c1cc(O)c(O)cc12 [CELAPHANOL A] | 4.49 | 4.74 |
| CC1=C(O)C(=O)C=C2C1=CC=C1[C@@]2(C)CC[C@@]2(C)[C@@H]3C[C@](C)(C(=O)O)CC[C@]3(C)CC[C@]12C [CELASTROL] | 6.64 | 6.57 |

Next, values leading:

| pIC50 (RAW264.7 [1]) | pIC50 (RAW264.7 [2]) | SMILES |
| --- | --- | --- |
| < 3.52 | < 3.52 | CC(=O)O[C@H]1[C@@H](OC(=O)c2ccco2)C[C@@H](C)[C@]23OC(C)(C)[C@H](C[C@H](OC(=O)c4ccccc4)[C@]12C)[C@H]3OC(=O)c1ccco1 [ORBICULIN F] |
| < 3.52 | < 3.52 | CC(=O)O[C@H]1C[C@@H](C)[C@]23OC(C)(C)[C@H](C[C@H](OC(=O)c4ccccc4)[C@]2(C)[C@H]1OC(C)=O)[C@H]3OC(=O)c1ccco1 [ORBICULIN E] |
| 4.29 | 4.21 | CC(=O)O[C@H]1[C@@H](OC(=O)c2ccco2)C[C@@H](C)[C@]23OC(C)(C)[C@H](C[C@H](OC(=O)c4ccco4)[C@]12C)[C@H]3OC(=O)c1ccco1 [ORBICULIN I] |
